According to ChEMBL document CHEMBL2331424, “Synthesis and biological evaluation of novel neuroprotective agents for paraquat-induced apoptosis in human neuronal SH-SY5Y cells” (2013):

Columns and labels:
[1] = Neuroprotective activity in human SH-SY5Y cells assessed as cell viability after paraquat-induced toxicity at 10 uM incubated for 2 hrs prior to paraquat challenge measured after 24 hrs by MTT assay (reference value: 62.05 +/- 0.47%)
SH-SY5Y [2] = experiment: Neuroprotective activity in human SH-SY5Y cells assessed as decrease in paraquat-induced proteolytic cleavage of procaspase-9 incubated for 4 hrs prior to paraquat challenge measured after 24 hrs by Western blotting analysis; type: functional, cell-based
In short: (§1)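 SH-SY5Y in DMEM/F12 with 10% FBS pre-incubated with compound (0.1-10 μM, 4 h), then paraquat 250 μM. Western blot for caspase-3 and caspase-9 cleavage, Bax, Bcl-2, SOD or GPx, with GAPDH as loading control. HRP secondary antibodies and ECL detection, bands quantified. ≥3 independent experiments in duplicate; ANOVA with Dunnett's test.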

[3] = Neuroprotective activity in paraquat-stimulated human SH-SY5Y cells assessed as upregulation of GPx expression incubated for 4 hrs prior to paraquat challenge measured after 24 hrs by Western blotting analysis; type: functional, cell-based
In short: as §1

[4] = Neuroprotective activity in paraquat-stimulated human SH-SY5Y cells assessed as downregulation of Bax expression incubated for 4 hrs prior to paraquat challenge measured after 24 hrs by Western blotting analysis; type: functional, cell-based
In short: as §1

SH-SY5Y [5] = experiment: Neuroprotective activity in human SH-SY5Y cells assessed as decrease in paraquat-induced nuclear morphological changes incubated for 4 hrs prior to paraquat challenge measured after 24 hrs by Hoechst 33342 staining-based fluorescence microscopic analysis
[6] = Neuroprotective activity in paraquat-stimulated human SH-SY5Y cells assessed as upregulation of Bcl2 expression incubated for 4 hrs prior to paraquat challenge measured after 24 hrs by Western blotting analysis; type: functional, cell-based
In short: as §1

SH-SY5Y [7] = experiment: Neuroprotective activity in human SH-SY5Y cells assessed as decrease in paraquat-induced intracellular ROS level incubated for 4 hrs prior to paraquat challenge measured after 2 hrs by fluorescence microscopic analysis
[8] = Neuroprotective activity in paraquat-stimulated human SH-SY5Y cells assessed as upregulation of SOD expression incubated for 4 hrs prior to paraquat challenge measured after 24 hrs by Western blotting analysis; type: functional, cell-based
In short: as §1

SH-SY5Y [9] = experiment: Neuroprotective activity in human SH-SY5Y cells assessed as decrease in paraquat-induced proteolytic cleavage of procaspase-3 incubated for 4 hrs prior to paraquat challenge measured after 24 hrs by Western blotting analysis; type: functional, cell-based
In short: as §1

[10] = target: T1, Prostaglandin G/H synthase 2 (Homo sapiens) (UniProt P35354); experiment: Ratio of resveratrol IC50 to compound IC50 for inhibition of prostaglandin H-2 synthase (unknown origin)
T1 sequence (whole entry): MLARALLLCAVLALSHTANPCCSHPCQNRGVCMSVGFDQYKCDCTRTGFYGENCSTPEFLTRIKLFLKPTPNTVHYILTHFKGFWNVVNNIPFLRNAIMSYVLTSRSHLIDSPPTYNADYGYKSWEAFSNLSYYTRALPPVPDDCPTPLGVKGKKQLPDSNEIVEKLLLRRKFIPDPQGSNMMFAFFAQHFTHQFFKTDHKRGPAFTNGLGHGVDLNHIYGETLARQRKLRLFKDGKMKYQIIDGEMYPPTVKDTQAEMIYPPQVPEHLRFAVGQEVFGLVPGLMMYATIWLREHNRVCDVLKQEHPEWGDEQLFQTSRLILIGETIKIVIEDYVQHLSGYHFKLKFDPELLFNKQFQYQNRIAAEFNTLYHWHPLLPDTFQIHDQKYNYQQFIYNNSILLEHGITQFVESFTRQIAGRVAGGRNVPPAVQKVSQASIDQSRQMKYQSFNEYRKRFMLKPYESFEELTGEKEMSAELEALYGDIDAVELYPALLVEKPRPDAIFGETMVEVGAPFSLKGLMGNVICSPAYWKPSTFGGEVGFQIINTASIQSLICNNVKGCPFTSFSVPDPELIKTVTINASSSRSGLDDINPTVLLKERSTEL

`COc1cc(OC)cc([C@@H]2C(O)c3cc(OC)cc(OC)c3[C@H]2c2ccccc2)c1` (relative stereo) gave a viability at 10 µM [1] of 63.9%.

`Oc1ccc(/C=C2/c3cc(O)cc(O)c3[C@@H](c3ccc(O)cc3)[C@@H]2c2cc(O)cc(O)c2)cc1` (racemic) showed a viability at 10 µM [1] of 57.9%.

`COc1cc(OC)cc([C@@H]2C(=O)c3cc(OC)cc(OC)c3[C@H]2c2ccccc2)c1` (single isomer, unassigned) showed a viability at 10 µM [1] of 65%.

Compound `Oc1ccc(/C=C/c2cc(O)cc(O)c2)cc1` [RESVERATROL] has a viability at 10 µM [1] of 66.3%.

With `O=C1c2cc(O)cc(O)c2[C@@H](c2ccc(O)cc2)[C@@H]1c1cc(O)cc(O)c1` [ISOPAUCIFLORAL F] the viability at 10 µM [1] was 58.5%.

For `COc1ccc([C@@H]2c3c(OC)cc(OC)cc3C(O)[C@H]2c2cc(OC)cc(OC)c2)cc1` (relative stereo), the viability at 10 µM [1] was 59%.

For `Oc1ccc(CC2=C(c3cc(O)cc(O)c3)C(c3ccc(O)cc3)c3c(O)cc(O)cc32)cc1` (configuration not stated), the Activity (SH-SY5Y [2]) was “Dose-dependent effect”, the Activity [3] was “Dose-dependent effect” and the Activity [4] was “Dose-dependent effect”. For the same compound, the Activity (SH-SY5Y [5]) was “Dose-dependent effect”, the Activity [6] was “Dose-dependent effect” and the Activity (SH-SY5Y [7]) was “Dose-dependent effect”. For the same compound, the Activity [8] was “Dose-dependent effect”, the viability at 10 µM [1] was 89.6% and the Activity (SH-SY5Y [9]) was “Dose-dependent effect”.

`COc1ccc(/C=C2/c3cc(OC)cc(OC)c3[C@@H](c3ccccc3)[C@@H]2c2cc(OC)cc(OC)c2)cc1` gave a viability at 10 µM [1] of 64%.

For `COc1ccc(CC2=C(c3cc(OC)cc(OC)c3)[C@@H](c3ccc(OC)cc3)c3c(OC)cc(OC)cc32)cc1`, the viability at 10 µM [1] was 61.4%.

Compound `Oc1ccc([C@@H]2c3c(O)cc(O)cc3[C@H]3[C@H](c4ccccc4)c4c(O)cc(O)cc4[C@@H]23)cc1` has a viability at 10 µM [1] of 77.2%.

In the case of `COc1ccc(/C=C2/c3cc(OC)cc(OC)c3[C@@H](c3ccc(OC)cc3)[C@@H]2c2cc(OC)cc(OC)c2)cc1`, the viability at 10 µM [1] is reported as 62.4%.

`COc1ccc([C@@H]2c3c(OC)cc(OC)cc3[C@H]3[C@H](c4ccc(OC)cc4)c4c(OC)cc(OC)cc4[C@@H]23)cc1` showed a viability at 10 µM [1] of 63.6%.

Compound `COc1ccc(CSC2c3cc(OC)cc(OC)c3[C@@H](c3ccc(OC)cc3)[C@@H]2c2cc(OC)cc(OC)c2)cc1` (some centres not stated) has a viability at 10 µM [1] of 65.2%.

With `COc1ccc(C2C(c3cc(OC)cc(OC)c3)=Cc3cc(OC)cc(OC)c32)cc1` (configuration not stated) the viability at 10 µM [1] was 58.6%.

With `COc1ccc(CSC2c3cc(OC)cc(OC)c3[C@@H](c3ccccc3)[C@@H]2c2cc(OC)cc(OC)c2)cc1` (some centres not stated) the viability at 10 µM [1] was 60.6%.

Work on `COc1ccc([C@@H]2c3c(OC)cc(OC)cc3C(=O)[C@H]2c2cc(OC)cc(OC)c2)cc1` (relative stereo) yielded a viability at 10 µM [1] of 59.9%.

Compound `COc1ccc(C2C(c3cc(OC)cc(OC)c3)=C(C)c3cc(OC)cc(OC)c32)cc1` (configuration not stated) has a viability at 10 µM [1] of 55.8%.

Work on `Oc1ccc([C@H]2Oc3cc(O)cc4c3[C@@H]2c2cc(O)cc3c2[C@@H](c2cc(O)cc5c2[C@@H]4[C@H](c2ccc(O)cc2)O5)[C@H](c2ccc(O)cc2)O3)cc1` yielded a Ratio IC50 [10] of 3.

In the case of `COc1ccc(/C=C2\c3cc(OC)cc(OC)c3[C@@H](c3ccc(OC)cc3)[C@@H]2c2cc(OC)cc(OC)c2)cc1`, the viability at 10 µM [1] is reported as 63.6%.

Work on `C=C1c2cc(OC)cc(OC)c2[C@@H](c2ccc(OC)cc2)[C@@H]1c1cc(OC)cc(OC)c1` yielded a viability at 10 µM [1] of 58.2%.

Compound `O=C1c2cc(O)cc(O)c2[C@@H](c2ccccc2)[C@@H]1c1cc(O)cc(O)c1` has a viability at 10 µM [1] of 65%.

`COc1ccc(/C=C2\c3cc(OC)cc(OC)c3[C@@H](c3ccccc3)[C@@H]2c2cc(OC)cc(OC)c2)cc1` showed a viability at 10 µM [1] of 65.3%.

Compound `Oc1ccc(CC2=C(c3cc(O)cc(O)c3)C(c3ccccc3)c3c(O)cc(O)cc32)cc1` (configuration not stated) has a viability at 10 µM [1] of 82.9%.

Work on `Oc1ccc([C@@H]2c3c(O)cc(O)cc3[C@H]3[C@H](c4ccc(O)cc4)c4c(O)cc(O)cc4[C@@H]23)cc1` (racemic) [PALLIDOL] yielded a viability at 10 µM [1] of 72.4%.
